This note sets out measurements from ChEMBL document CHEMBL1124898, “Novel agents effective against solid tumors: the diarylsulfonylureas. Synthesis, activities, and analysis of quantitative structure-activity relationships” (J Med Chem, 1990).

One experiment relates to CCRF-CEM. The experiment in a line: Concentration required to inhibit growth of CCRF-CEM cells in culture for 72 hr to 50% of control growth. Format: functional, cell-based. Conditions: Homo sapiens.
Experiment [1] is described as follows: Antitumor activity in vivo against the 6C3HED lymphosarcoma dosed for 8 days at 150 mg/kg. Conditions: Mus musculus, 192 h.
The test system of the next experiment is Rattus norvegicus. The experiment in a line: Hypoglycemic activity expressed as (Maximum reduction in blood glucose in mg/dL relative to predosing glucose level)/(time in hours at which maximum reduction occurred). Format: functional. The procedure, abridged: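 Fed male Sprague-Dawley rats (175–200 g), four per compound, received a single oral gavage dose of 200 mg/kg suspended in 5% acacia. Tail blood was sampled before dosing and at 1, 2, 3 and 5 h, and glucose was measured by glucose oxidase/peroxidase colorimetry. Each rat served as its own control. Value = maximum fall from predose glucose (mg/dL) divided by the hour at which that maximum occurred.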

The test system of the next experiment is M109. The experiment in a line: Antitumor activity in vivo expressed as percent of inhibition in Madison-lung carcinoma cell line; 80-94% inhibition. Format: functional, Mus musculus. The procedure, abridged:
(§1)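 Tumor fragments (about 1–2 mm) implanted sc via trochar into a subaxillary site of syngeneic mice (C3H, C57BL/6, Balb/C or DBA/2) or Holtz rats. Groups were 7–10 randomized animals. Compound was suspended in 2.5% Emulphor in 0.9% saline and given orally by gavage or ip, usually from the day after implantation. Tumor volume versus untreated controls was measured one day after the final dose and reported as % inhibition. Scoring bands: +++ 95–100%, ++ 80–94%.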

A short description of experiment [2]: Antitumor activity in vivo against the 6C3HED lymphosarcoma, dosed for 8 days at 300 mg/kg. The settings on record: Mus musculus, 192 h.
A further experiment has as its system B16. Briefly: Antitumor activity in vivo expressed as percent of inhibition in B-16-melanoma (solid) cell line. It is filed as functional, Mus musculus. The procedure, abridged: as §1
A further experiment concerns CA-755. Briefly: Antitumor activity in vivo expressed as percent of inhibition in CA-755-mammary adenocarcinoma tumor cell line; 95-100% inhibition. It is filed as functional, Mus musculus. In outline:
as §1

A further experiment concerns M-5 (Mus musculus). The experiment in a line: Antitumor activity in vivo expressed as percent of inhibition in M-5-ovarian carcinoma cell line; 95-100% inhibition.
In experiment [3] the test system is Lewis lung carcinoma cell line. Briefly: Antitumor activity in vivo expressed as percent of inhibition in Lewis-lung carcinoma cell line. It is filed as functional, Mus musculus. In outline: as §1
In another experiment the test system is C3H. The experiment in a line: Antitumor activity in vivo expressed as percent of inhibition in C3H-mammary adenocarcinoma cell line; 95-100% inhibition. Format: functional, Mus musculus. In outline: as §1
Another experiment has as its system X5563. Briefly: Antitumor activity in vivo expressed as percent of inhibition in X5563-plasma cell myeloma cell line; 60-79 % inhibition. Format: functional, Mus musculus. In outline:
as §1

Another experiment relates to Colon 26. Briefly: Antitumor activity in vivo expressed as percent of inhibition in C-26-colon carcinoma cell line; 95-100% inhibition. It is filed as functional, Mus musculus. In outline:
as §1

A further experiment has as its system P388. The experiment in a line: Antitumor activity in vivo and the activity was determined as percent increase in life span determined against P388-lymphocytic leukemia tumor cell lines; 50-99 %. It is filed as functional, Mus musculus. In outline:
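The ascites tumor inoculum of 1 × 10^6 cells was given ip to DBA/2 mice, and treatment started the next day. Compound was suspended in 2.5% Emulphor in 0.9% saline. Groups had 7–10 animals. %ILS = (MDD treated − MDD control)/MDD control × 100. Deaths before the control median day of death were counted as toxic. Values are optimal from at least two experiments.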

The test system of a further experiment is 6C3HED. Briefly: Antitumor activity in vivo expressed as percent of inhibition in 6C3HED-lymphosarcoma tumor cell line; 95-100% inhibition. It is filed as functional, Mus musculus. In outline: as §1
Experiment [4] is described as follows: Antitumor activity in vivo against the 6C3HED lymphosarcoma dosed for 10 days at 150 mg/kg. It is filed as functional. Conditions: Mus musculus, 192 h, in the assay text read “dosed for 8 days” for “dosed for 10 days”. In outline: as §1

Values after ≈ are worked out from the molar mass of the structure shown.

In general, IC50 refers to the concentration that gives 50% inhibition. A high value points to lower potency. By inhibition in vivo is commonly meant the drop in the measured response relative to a control, in per cent. In the experiment with CCRF-CEM, `O=C(Nc1ccc(Cl)c(Cl)c1)NS(=O)(=O)c1ccccc1` had a 50% inhibitory concentration (IC50) of 1.5 µg/mL (≈ 4.35 µM). Also, in experiment [1], testing at 150 mg/kg gave an inhibition in vivo of 100%.
Taken in the same sequence, the figures for `COc1ccc(S(=O)(=O)NC(=O)Nc2ccc(Cl)cc2)cc1` were 12.6 µg/mL (≈ 37 µM) and 100%.
A word on the Inhibition: it is the drop in the measured response relative to a control, in per cent. With `O=C(Nc1ccc(Cl)cc1)NS(=O)(=O)c1ccc2c(c1)CCC2` [SULOFENUR], the IC50 in the experiment on CCRF-CEM stood at 11.2 µg/mL (≈ 31.9 µM). The Ratio with Rattus norvegicus is reported as 0. For the same compound, the Inhibition was 94% in the experiment with M109; less than 60% with B16; 100% in the experiment with CA-755; 100% in the experiment with M-5 (Mus musculus); less than 60% in [3]; 100% with C3H. Besides, the Inhibition in the experiment with X5563 came to 79%; in the experiment on Colon 26 it was 100%; with 6C3HED, 100%. For the same compound, at 300 mg/kg the inhibition in vivo in experiment [2] was 100%. Besides, the Increase in life-span with P388 is on record as 99%.
The compound `O=C(Nc1ccc(C(F)(F)F)cc1)NS(=O)(=O)c1ccc(Cl)cc1` gave an IC50 in the experiment with CCRF-CEM of 5.8 µg/mL (≈ 15.3 µM). The Ratio with Rattus norvegicus amounted to 0. This compound also showed an inhibition in vivo at 150 mg/kg in experiment [4] of 94%.
For the compound `COc1ccc(S(=O)(=O)NC(=O)Nc2ccc(C(F)(F)F)cc2)cc1`, it took 8 µg/mL (≈ 21.4 µM) to reach half-maximal inhibition in the experiment on CCRF-CEM (IC50). The compound also came in with an inhibition in vivo at 150 mg/kg in experiment [1] of 100%.
In the experiment with CCRF-CEM, `COc1ccc(S(=O)(=O)NC(=O)Nc2ccc(Br)cc2)cc1` showed an IC50 of 14.3 µg/mL (≈ 37.1 µM). Testing at 150 mg/kg in experiment [4] gave an inhibition in vivo of 99%.
Take `Cc1ccc(S(=O)(=O)NC(=O)Nc2ccc(Cl)cc2Cl)cc1`: in the experiment with CCRF-CEM, the IC50 was more than 20 µg/mL. Further, in [2], the inhibition in vivo at 300 mg/kg turned out to be 39%.
`Cc1ccc(S(=O)(=O)NC(=O)Nc2cc(Cl)cc(Cl)c2)cc1`: the 50% inhibitory concentration (IC50) in the experiment on CCRF-CEM is more than 20 µg/mL. In [2], this compound gave an inhibition in vivo at 300 mg/kg of 21%.
With `Cc1ccc(S(=O)(=O)NC(=O)Nc2c(F)c(F)cc(F)c2F)cc1`, the half-inhibitory concentration (IC50) with CCRF-CEM was more than 20 µg/mL. In [2], this compound yielded an inhibition in vivo at 300 mg/kg of 0%.
In the experiment on CCRF-CEM, `CCCOc1cccc(NC(=O)NS(=O)(=O)c2ccc(C)cc2)c1` gave an IC50 of more than 20 µg/mL. Moreover, testing at 300 mg/kg in experiment [2] gave an inhibition in vivo of 0%.
`O=C(Nc1ccc(Cl)cc1)NS(=O)(=O)c1cccc(Cl)c1`: 9 µg/mL (≈ 26.1 µM) corresponded to half-maximal inhibition in the experiment with CCRF-CEM (IC50). This compound also had an inhibition in vivo at 150 mg/kg in [4] of 98%.
Regarding `Cc1ccc(S(=O)(=O)NC(=O)Nc2ccc(Cl)c([N+](=O)[O-])c2)cc1`, in the experiment with CCRF-CEM, it took 15.8 µg/mL (≈ 42.7 µM) to reach half-maximal inhibition (IC50). This compound also yielded an inhibition in vivo at 300 mg/kg in experiment [2] of 30%.
For `O=C(Nc1ccc(Cl)cc1)NS(=O)(=O)c1cccc2ccccc12`, in the experiment on CCRF-CEM, the IC50 stood at 15.2 µg/mL (≈ 42.1 µM). This compound also returned an inhibition in vivo at 300 mg/kg in experiment [2] of 29%.
For `CCc1ccc(S(=O)(=O)NC(=O)Nc2ccc(Cl)cc2)cc1`, in the experiment with CCRF-CEM, the half-maximal inhibitory concentration (IC50) turned out to be 7.5 µg/mL (≈ 22.1 µM). Moreover, 150 mg/kg produced 100% inhibition in vivo in experiment [1].
`COc1cccc(S(=O)(=O)NC(=O)Nc2ccc(Cl)cc2)c1` yielded a concentration for half-maximal inhibition (IC50) in the experiment on CCRF-CEM of 8 µg/mL (≈ 23.5 µM). The same compound yielded an inhibition in vivo at 300 mg/kg in experiment [2] of 100%.
Taken in the same sequence, the figures for `Cc1ccc(S(=O)(=O)NC(=O)Nc2nc[nH]n2)cc1` were more than 20 µg/mL and 0%.
For `COc1ccc(NC(=O)NS(=O)(=O)c2ccc(OC)cc2)cc1` the same measures were 15.3 µg/mL (≈ 45.5 µM) and 16%.
`Cc1ccc(S(=O)(=O)NC(=O)NCCc2ccccc2)cc1`: in the experiment on CCRF-CEM, the concentration for half-maximal inhibition (IC50) is more than 20 µg/mL. The compound further yielded an inhibition in vivo at 300 mg/kg in experiment [2] of 24%.
`Cc1ccc(S(=O)(=O)NC(=O)Nc2cc(Cl)c(Cl)c(Cl)c2)cc1` showed an IC50 in the experiment on CCRF-CEM of more than 20 µg/mL. Besides, the Ratio in the experiment on Rattus norvegicus is listed as 0. Besides, the inhibition in vivo at 300 mg/kg in experiment [2] is 44%.
